Screening data (PubChem BioAssay)
Hits are enriched below; roughly 2.5% of the tested compounds scored in any of these assays.
miR122 inh = blocks miR-122 activity in Huh7 sensor cells; Huh7 miR-122 Renilla luciferase sensor, 48 h; neutral wells = 0, positive control = 100; activation (reporter increase), % at 12.5 µM; actives 0.3% (n = 340,000);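 active means mean replicate activation score at least 90 and every replicate individually at or above 90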;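 further: higher luciferase means less miR-122 activity so hits act as miR-122 inhibitors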
E-selectin induc = induces E-selectin expression in human endothelial cells; actives 0.37% (n = 260,000); HUVEC E-selectin immunofluorescence imaging; normalized: neutral wells 0, TNF-alpha wells 100; activation, % at 7.58 µM; P16581;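 active means mean E-selectin-positive cell signal at least 10% of the positive control, reached in at least 60% of replicates, without over 20% cell loss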
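Test system: HUVEC | Signal: Immunofluorescence imaging | Read-out: Percent E-selectin-positive cells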
FGF22 binding = FGF22 (human) thermal shift binding | recombinant FGF22 thermal shift, SYPRO orange fluorescence; percent of sucrose octasulfate shift, DMSO zero | Q9HCT0 | activity (Tm shift, normalised), % at 9.99 µM | actives 1.5% (n = 340,000);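 active means mean Tm shift, scaled 0 neutral to 100 positive control, at about 1.3% or above, every replicate too, limit read from the data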
Target sequence (Q9HCT0 whole entry, looked up): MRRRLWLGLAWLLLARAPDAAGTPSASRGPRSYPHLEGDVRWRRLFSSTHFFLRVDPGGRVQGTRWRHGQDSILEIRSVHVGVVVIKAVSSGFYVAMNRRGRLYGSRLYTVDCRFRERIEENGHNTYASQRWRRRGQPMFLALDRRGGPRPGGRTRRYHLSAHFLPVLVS
S100A4 MyoIIA = inhibitors of human S100A4 binding to myosin IIA peptide; inhibition, % at 10.7 µM; actives 0.14% (n = 360,000); S100A4/TAMRA-MyoIIA peptide fluorescence polarization;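 active means mean inhibition of at least 70% across replicates, with every replicate also reaching that level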
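incubation = readout 5 min after mixing, signal stable up to 60 min | system = S100A4 monomer protein | buffer or medium = HEPES pH 7.2 with CaCl2, KCl, NaCl, DTT, Triton | benchmarks = neutral control DMSO, positive control TFP | also added = fluorescent myosin IIA peptide, 5 nM | compound dosing = one concentration per compound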
SIRT5 block = inhibitors of human sirtuin-5 desuccinylase; AID 652115; Purified SirT5, succinyl-peptide AMC, trypsin-coupled fluorescence; actives 1.1% (n = 330,000); Q9NXA8; inhibition, % at 15 µM; in the data active means inhibition above about 15%
Target sequence (Q9NXA8 whole entry, looked up): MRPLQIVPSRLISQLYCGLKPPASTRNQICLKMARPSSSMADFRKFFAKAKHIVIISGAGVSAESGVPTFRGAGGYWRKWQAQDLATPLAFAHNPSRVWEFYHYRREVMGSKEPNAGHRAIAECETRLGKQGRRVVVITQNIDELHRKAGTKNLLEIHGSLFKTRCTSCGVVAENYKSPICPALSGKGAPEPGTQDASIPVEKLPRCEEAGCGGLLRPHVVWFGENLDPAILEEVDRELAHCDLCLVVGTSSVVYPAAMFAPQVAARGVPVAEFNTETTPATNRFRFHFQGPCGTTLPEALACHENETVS
An asterisk follows results filed as active; · = no result shown; ! = not active in a repeat; [ ] = another dose, or the depositor's remark.

SMILES | miR122 inh | E-selectin induc | FGF22 binding | S100A4 MyoIIA | SIRT5 block
COc1cccc(CN(C)C[C@H]2OCc3ccccc3-c3ccccc3C(=O)N([C@H](C)CO)C[C@@H]2C)c1 | · | -3.4 | 0.1 | 9.0 | 13.1
Cc1ccc(S(=O)(=O)Nc2ccc3c(c2)C(=O)N([C@@H](C)CO)C[C@@H](C)[C@H](CN(C)Cc2ccccc2)OCCCC[C@H](C)O3)cc1 | · | · | 0.0 | -7.8 | 17.2*
Nc1nc2ccccc2n1C(=O)c1ccc(F)cc1 | -2.8 | · | 0.3 | 1.5 | -4.4
Cc1cccc(NC(=O)COn2nnc3ccc(S(C)(=O)=O)cc32)c1 | -0.4 | · | 43.0* | -1.9 | -6.8
C[C@@H]1CN([C@@H](C)CO)S(=O)(=O)c2ccc(/C=C/c3ccccc3)cc2O[C@H]1CN(C)C(=O)NC1CCCCC1 | -0.4[16.7 µM] | · | -0.8 | -9.4 | 22.4*
CCOc1ccccc1N(C)C(=O)c1cn(CC)c(=O)c2cc(OC)c(OC)cc12 | 7.9 | 0.0 | 0.1 | -0.9 | 20.2*
CCCNC(=O)[C@H]1[C@H](CO)[C@H]2Cn3c(ccc(C4=CCCC4)c3=O)[C@H]2N1CCC | 1.1[16.7 µM] | -0.3 | -0.1 | 2.3 | 1.2
CCCC#Cc1cnc2c(c1)C(=O)N([C@H](C)CO)C[C@H](C)[C@@H](CN(C)C(=O)NC1CCCC1)O2 | 3.7[16.7 µM] | 0.5 | -0.1 | 7.0 | -1.9
CC(NC(=O)/C(C#N)=C/c1ccco1)c1ccccc1 (stereo not given) | -10.9 | -0.1 | 0.1 | -3.6 | 5.6
CC(C)CNS(=O)(=O)c1cc2c3c(c1)CCC(=O)N3CCC2 | 93.3* | 8.1 | 0.0 | -0.8 | -3.4
N#Cc1cccc(-c2ccc([C@H]3[C@@H](CO)N4CCCCN(C(=O)Nc5ccccc5)C[C@@H]34)cc2)c1 | 0.5[16.7 µM] | -0.4 | -0.4 | -9.4 | 0.2
C[C@@H]1CN([C@@H](C)CO)C(=O)c2c(c3ccccc3n2C)-c2ccccc2CO[C@H]1CN(C)S(=O)(=O)c1ccc(Cl)cc1 | · | -0.6 | -0.1 | -2.8 | 1.3
Cc1ccccc1-c1cnc2c(c1)C(=O)N([C@H](C)CO)C[C@H](C)[C@@H](CN(C)Cc1cncnc1)O2 | -4.5[16.7 µM] | 0.2 | -0.2 | 7.3 | -5.8
Cc1ccc(S(=O)(=O)N(C)C[C@@H]2Oc3ccc(NC(=O)Nc4ccccc4)cc3C(=O)N([C@@H](C)CO)C[C@H]2C)cc1 | -10.8[16.7 µM] | -0.1 | -0.2 | -13.8 | 11.4
CC(C)c1ccc(NS(=O)(=O)c2ccc(-n3cccn3)cc2)cc1 | 21.1 | · | 0.0 | 17.6 | -0.6
CC1CCCC(NC(=O)COC(=O)C2=COCCO2)C1C (stereo not given) | -7.6 | 1.2 | 44.3* | 0.6 | ·
C[C@@H]1CN([C@H](C)CO)S(=O)(=O)c2ccc(C#Cc3cccc(F)c3)cc2O[C@@H]1CN(C)CC1CC1 | 8.6[16.7 µM] | -1.4 | -0.2 | 8.7 | 15.2*
N#C[C@H]1[C@H](c2ccc(-c3ccccc3)cc2)[C@H](CO)N1C(=O)Cc1ccccc1 | · | 0.0 | -0.2 | 5.1 | 15.2*
COc1ccc(NC(=O)CNC(c2ccccc2)c2ccccc2)cc1Cl | 1.6 | · | 0.2 | -4.4 | -17.7
CO[C@@H]1CN(C)C(=O)c2cc(NC(=O)C3CC3)ccc2OC[C@H](C)N(CC2CCOCC2)C[C@H]1C | · | 0.0 | 0.0 | 8.5 | -4.1
COC(=O)CN1C(=S)N(c2ccc(F)cc2)C(=O)C1CC(=O)Nc1ccc(F)cc1 (stereo not given) | 7.7 | · | -0.1 | -2.2 | -7.7
O=C(NC(=O)c1cccc(F)c1)Nc1nc(-c2ccc(F)cc2)cc(C(F)(F)F)n1 | · | · | 43.8* | -0.7 | -2.2
CC(C)N1CCC(N2CCN(C3CCCCCC3)CC2CCO)CC1 (stereo not given) | · | 0.5 | 43.1* | 6.4 | -0.7
Cc1ccccc1-c1ccnc2[nH]n(-c3ccccc3)c(=O)c12 | 3.9 | -0.1 | -0.2 | -3.4 | 24.4*
